# Calb biofilm kill = kills Candida albicans biofilms | C. albicans biofilm + clotrimazole, Alamar Blue | 85,000 tested, 0.14% active | inhibition, % at 6 µM;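 active = inhibition above 20%; inactive = inhibition below 20%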;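 also: preformed 24 hr biofilms exposed to compound for 48 hr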
# FAK blocker = blocks human focal adhesion kinase activity. inhibition, %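 (tested at 7 µM)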. 97,000 tested, 0.84% active. Q05397. biochemical FAK kinase activity assay; in the data active = inhibition above about 19%
# Target sequence (Q05397 whole entry, looked up): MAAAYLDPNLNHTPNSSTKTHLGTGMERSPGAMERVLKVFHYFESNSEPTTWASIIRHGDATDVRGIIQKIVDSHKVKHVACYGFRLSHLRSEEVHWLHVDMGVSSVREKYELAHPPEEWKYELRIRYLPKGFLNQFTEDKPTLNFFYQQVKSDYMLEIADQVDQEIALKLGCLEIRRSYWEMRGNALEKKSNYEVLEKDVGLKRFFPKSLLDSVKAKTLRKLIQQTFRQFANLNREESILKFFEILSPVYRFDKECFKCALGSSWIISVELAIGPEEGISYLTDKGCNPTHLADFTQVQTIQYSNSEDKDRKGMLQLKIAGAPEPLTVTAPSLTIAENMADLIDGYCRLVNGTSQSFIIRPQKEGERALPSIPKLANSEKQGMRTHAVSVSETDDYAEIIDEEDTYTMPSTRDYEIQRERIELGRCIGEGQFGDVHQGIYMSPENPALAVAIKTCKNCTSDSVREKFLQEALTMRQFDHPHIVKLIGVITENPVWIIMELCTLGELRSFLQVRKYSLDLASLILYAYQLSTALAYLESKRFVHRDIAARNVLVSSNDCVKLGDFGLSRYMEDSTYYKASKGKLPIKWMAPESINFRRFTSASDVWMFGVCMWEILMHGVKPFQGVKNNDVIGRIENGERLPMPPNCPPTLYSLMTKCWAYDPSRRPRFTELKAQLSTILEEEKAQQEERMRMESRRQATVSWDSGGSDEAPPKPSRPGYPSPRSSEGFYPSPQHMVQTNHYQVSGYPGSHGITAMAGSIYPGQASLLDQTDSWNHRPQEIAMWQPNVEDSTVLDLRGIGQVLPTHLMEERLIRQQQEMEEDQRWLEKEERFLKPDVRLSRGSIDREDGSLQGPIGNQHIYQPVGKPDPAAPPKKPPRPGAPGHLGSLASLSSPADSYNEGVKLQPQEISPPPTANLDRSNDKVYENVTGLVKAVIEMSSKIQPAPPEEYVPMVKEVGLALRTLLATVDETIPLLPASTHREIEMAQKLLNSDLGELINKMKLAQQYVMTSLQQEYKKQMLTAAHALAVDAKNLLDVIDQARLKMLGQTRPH
# PostGolgi yeast = growth inhibition of a yeast mutant, post-Golgi transport screen; 98,000 tested, 0.9% active; AID 739; inhibition, % at 10 µM; post-Golgi transport phenotypic cell assay;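 also: yeast cells grown in 1536-well plates; yeast grown about 18 h at 30C before absorbance read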
# Pyk2 oligo antag = antagonists of human Pyk2 oligomerization; Q14289; Q293 cells, Pyk2 FERM NanoBiT luminescence; stronger effect = lower value; z-score (the deposit names both 25 µM and 10 µM); 99,000 tested, 0.83% active; AID 1347419;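 active = Z-score of -3 or lower, scaled per plate to the spread of control and sample wells; inactive = z-score above -3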;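 also: negative z-score means lost luminescence so less FERM oligomerization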
# Ecoli tolC = E. coli tolC mutant growth inhibition. E. coli BW25113 tolC mutant growth, OD615. growth inhibition, % at 10 µM (by protocol). 65,000 tested, 2.2% active;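 active = growth inhibition at or above a cutoff equal to the mean over every tested compound plus 3 SD, cut at about 60% in these data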;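 also: growth measured after 20 h incubation at 37 °C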
#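 Test system – E. coli BW25113 ΔtolC::kan, tolC deletion mutant strain · Detection – OD at 615 nm · Buffer or medium – LB with kanamycin 50 µg/mL · Times – 20 h compound exposure of bacteria at 37 °C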
# PostGolgi ctrl = yeast control strain growth, post-Golgi counter-screen | inhibition, % at 10 µM | 98,000 tested, 5% active | efflux-deficient yeast background strain, growth absorbance A615, 16 h
# Numbers stand for hits; i = inactive; nt = no result given. This is a sample that favours compounds with a hit; in the whole collection about 6.9% have one here. Rule as the data show it, unless noted: active = inhibition above about 30%; inactive = the rest.
SMILES,Calb biofilm kill,FAK blocker,PostGolgi yeast,Pyk2 oligo antag,Ecoli tolC,PostGolgi ctrl
Clc1ccc2nc(NC3=NCN(CCN4CCOCC4)CN3)nc(-c3ccccc3)c2c1,i,nt,nt,nt,nt,nt
O=C(c1ccc(COc2ccccc2Br)o1)N1CCCCCC1,i,i,i,i,61,38
Cc1ccc(N2C(=O)CSC23C(=O)Nc2ccccc23)cc1 (stereo unspecified),i,i,i,i,i,i
Cn1c(=O)oc2cc(S(=O)(=O)NCCC(=O)N3CCc4ccccc4C3)ccc21,i,i,i,i,i,i
CC(C)(C)C(=O)Cn1ncc(NC2CC2)c(Br)c1=O,nt,i,i,i,nt,i
Cc1ccc(S(=O)(=O)NC(C)C(c2cccs2)N2CCN(c3ccccc3)CC2)cc1 (stereo unspecified),i,i,i,nt,nt,47
O=C(Nc1ccc(Cl)cn1)C1CCCN1S(=O)(=O)c1cccc2ccccc12 (stereo unspecified),i,i,i,i,nt,50
COc1ccc(OCc2nc(N)nc(Nc3ccc(C)cc3)n2)cc1,i,i,i,i,nt,52.8
C/C(CC1(O)/C(=N/O)CCc2nonc21)=N\O (stereo unspecified),i,i,i,i,i,i
O=C(NC12CC3CC(CC(C3)C1)C2)c1ccc(COc2ccc(Cl)cc2[N+](=O)[O-])o1,nt,i,i,i,nt,51
O=S(=O)(Nc1nc2ccccc2nc1NCc1ccco1)c1ccccc1,i,i,i,i,71,i
COc1ccc(Cn2c(=O)sc3ccccc32)cc1,i,i,i,i,61,i
CCn1c(SCC(=O)Nc2nc(C)cs2)nnc1-c1ccoc1C,nt,i,i,i,nt,i
COc1cc(-c2c(C#N)c(N)nc3c2c(C)nn3-c2ccc(C)c(C)c2)cc(OC)c1OC,i,nt,i,-3.4,i,i
CC1CCCCN1C(=O)CSc1nc(C2CC2)nc2c1cnn2-c1ccccc1 (stereo unspecified),nt,i,i,i,67,i
COC(=O)c1sccc1NC(=O)c1cccnc1,i,i,i,i,i,i
C=CCn1c(SCC(=O)Nc2ccccc2OC)nnc1-c1ccco1,i,i,i,nt,i,i
CCCCCCSc1nnc(-c2cnn(-c3ccccc3)c2-n2cccc2)n1C,i,i,i,i,nt,61
CNC(=S)NN(c1ccccc1)c1ccccc1,i,i,i,i,nt,i
CN(C)S(=O)(=O)c1ccc(C(=O)OCn2nnc3ccccc3c2=O)cc1,i,i,58,nt,nt,i
COc1ccc(OC)c(NC(=O)c2cc3n(n2)C(C(F)(F)F)CC(c2ccc4c(c2)OCO4)N3)c1 (stereo unspecified),i,i,nt,i,i,nt
CCN(CC)CCNC(=O)CCCNC(=O)Cn1cnc2sc(C)c(C)c2c1=O,nt,i,i,i,i,i
CCN(CCCNC(=O)CCc1nc(-c2ccc(C)cc2)no1)c1cccc(C)c1,i,i,i,i,91,36
CCC1CCCCN1S(=O)(=O)c1ccc(C(=O)Nc2nnc(-c3cccs3)o2)cc1 (stereo unspecified),i,i,i,i,99,i
COC(=O)C1=C(CSc2nncn2C)NC(=O)NC1c1ccc(F)cc1 (stereo unspecified),i,i,i,i,nt,i
SMILES,Calb biofilm kill,FAK blocker,PostGolgi yeast,Pyk2 oligo antag,Ecoli tolC,PostGolgi ctrl
Cc1nn(-c2ccccc2)c2c1C(c1cccs1)C(C#N)=C(N)O2 (stereo unspecified),i,i,i,i,nt,i
CN(C)c1nn(C(=O)Nc2cccc(C(F)(F)F)c2)cc1-c1ccccc1,nt,i,i,i,nt,i
O=C(Nc1ccc2c(c1)OCCO2)C1CCN(C(=O)c2ccccc2)CC1,i,i,i,i,nt,31
Cc1ccc2nc3sc(C(=O)N4CCCc5ccccc54)c(N)c3cc2c1,nt,i,i,i,nt,50
CC(=O)Nc1cc(C(C)(C)C)c(O)c(C(C)(C)C)c1,68,i,i,i,nt,33
C=CCn1c(CCCNC(=O)C(C)(C)C)nc2ccccc21,i,nt,i,nt,i,30
CC(=O)c1cccc(NC(=O)C2CCN(S(=O)(=O)c3cccs3)CC2)c1,i,i,i,i,nt,i
CCc1nnc(NC(=O)c2ccc(S(=O)(=O)N(CC(C)C)CC(C)C)cc2)o1,i,i,i,i,99,i
CCOc1ccc(-c2nc(C#N)c(NCC3CCCO3)o2)cc1 (stereo unspecified),i,i,i,i,nt,i
CC1CCN(c2nc3c(c(=O)n(C)c(=O)n3C)n2CCSc2ncccn2)CC1,i,nt,nt,nt,i,nt
CCOc1ccc(-n2c(N)c(C(=O)NCc3ccco3)sc2=S)cc1,i,i,i,i,nt,i
Cc1cc(C)n2[nH]c(=O)c(N=Nc3ccccc3)c2n1,nt,i,i,i,nt,i
O=C(Nc1nc(-c2ccccc2)c(-c2ccccc2)o1)c1ccc(F)cc1,nt,i,98,i,nt,85
Cc1ccc(S(=O)(=O)c2nc(NCc3ccc4c(c3)OCO4)sc2Cl)cc1,nt,i,i,i,nt,48
COc1ccc(C(=O)Nc2ccccc2C(=O)N/N=C/c2cccc3ccccc23)cc1,nt,i,i,i,nt,i
COc1ccc(NC(=O)c2ccc(COc3ccccc3OC)o2)cc1OC,i,i,i,i,nt,i
COc1cccc(-c2cc(C(=O)N3C(C)CCCC3C)no2)c1 (stereo unspecified),i,i,i,i,68,i
Cc1onc(-c2ccccc2)c1C(=O)Nc1nc2c(s1)CCCC2,i,i,i,-3.4,i,34
c1coc(CNc2nc(N3CCCCC3)nc3ccccc23)c1,i,nt,40,i,71,i
Cc1sc(NC(=O)c2ccco2)c(CN2CCC(C)CC2)c1C,nt,i,i,i,nt,i
CC(NC(=O)c1ccccc1NC(=O)CSc1nnnn1C)c1ccccc1 (stereo unspecified),i,i,i,i,nt,32.8
O=C(O)c1ccc(N2CCCCC2)cc1,i,nt,31,i,i,i
O=c1c(C(c2nnnn2C2CCCCC2)N2CCCCC2)coc2ccc(Cl)cc12 (stereo unspecified),i,nt,77,i,i,87
COC(=O)c1ccc2c(c1O)C(=O)c1ccccc1C2=O,nt,i,105,i,nt,83
c1ccc(-n2cnc3cc(NCc4ccncc4)ccc32)cc1,i,i,i,-3.4,i,i
SMILES,Calb biofilm kill,FAK blocker,PostGolgi yeast,Pyk2 oligo antag,Ecoli tolC,PostGolgi ctrl
O=C(Cc1ccc(Br)cc1)N1CCN(c2ccccc2)CC1,i,i,i,i,i,i
COC(=O)/C(=C1/Oc2cc(C)oc(=O)c2S1)C(F)(F)F,nt,nt,i,i,i,78
O=C(Cn1cnc2ccccc21)Nc1ccc(C(=O)O)cc1,nt,i,i,i,nt,i
Cc1ccc(NC(C)c2cc(Cl)ccc2O)cc1 (stereo unspecified),35,i,i,i,nt,i
CCOC(=O)c1cc(-c2ccc(N)cc2)sc1N,i,i,i,i,i,i
CCOC(=O)N1CCN(C(=O)CSCC(=O)Nc2nc(-c3cccs3)cs2)CC1,i,i,nt,i,i,nt
COCCCn1c(CCC(=O)O)ccc1-c1cccs1,i,i,i,i,i,30
CCOC(=O)c1cc2sccc2n1CC(=O)N1CCCc2ccccc21,i,i,i,i,100,i
Nc1nc(-c2ccccc2)cc(-c2ccccc2O)n1,i,i,54,i,i,35
CCOC(=O)c1[nH]c2ccccc2c1CCCN1C(=O)c2ccccc2C1=O,i,i,i,-3,nt,i

# Screening data: PubChem, several laboratories
